Screening results from PubChem.
TRPC4 act: activators of mouse TRPC4 channel; Q9QUQ5; HEK293 TRPC4beta/mu-opioid, Fluo4 calcium fluorescence; stronger effect = higher value; B-score at 10 µM; 310,000 compounds, 0.49% hits;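 active = B-score above 5 SD of library B-scores, and initial fluorescence ratio not above library mean plus 5 SD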;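 also: positive B-score marks a calcium rise read as TRPC4 activation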
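Test system: HEK293 cells stably co-expressing mouse TRPC4beta and mu-opioid receptor | Schedule: Fluo4 dye loading 45 min at room temperature, 110 s recording | Measured by: Kinetic Fluo4 calcium fluorescence, 5 s baseline at 1 Hz | Evaluation: B score of integrated ratio | Controls: Buffer (low) and maximal DAMGO (high)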
TRPC6 inhibitor: inhibitors of mouse TRPC6 channel; Q61143; HEK293-TRPC6, membrane potential dye, ACh-evoked depolarization; stronger effect = lower value; B-score at 10 µM; 310,000 compounds, 1.1% hits;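 active = B-score under library mean minus 3 SD, initial fluorescence not abnormally high, positive integrated signal ratio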;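 also: B-score derived from integrated fluorescence ratio over the kinetic read; more negative B-score means stronger inhibition of depolarization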
Target sequence (Q61143 whole entry, looked up): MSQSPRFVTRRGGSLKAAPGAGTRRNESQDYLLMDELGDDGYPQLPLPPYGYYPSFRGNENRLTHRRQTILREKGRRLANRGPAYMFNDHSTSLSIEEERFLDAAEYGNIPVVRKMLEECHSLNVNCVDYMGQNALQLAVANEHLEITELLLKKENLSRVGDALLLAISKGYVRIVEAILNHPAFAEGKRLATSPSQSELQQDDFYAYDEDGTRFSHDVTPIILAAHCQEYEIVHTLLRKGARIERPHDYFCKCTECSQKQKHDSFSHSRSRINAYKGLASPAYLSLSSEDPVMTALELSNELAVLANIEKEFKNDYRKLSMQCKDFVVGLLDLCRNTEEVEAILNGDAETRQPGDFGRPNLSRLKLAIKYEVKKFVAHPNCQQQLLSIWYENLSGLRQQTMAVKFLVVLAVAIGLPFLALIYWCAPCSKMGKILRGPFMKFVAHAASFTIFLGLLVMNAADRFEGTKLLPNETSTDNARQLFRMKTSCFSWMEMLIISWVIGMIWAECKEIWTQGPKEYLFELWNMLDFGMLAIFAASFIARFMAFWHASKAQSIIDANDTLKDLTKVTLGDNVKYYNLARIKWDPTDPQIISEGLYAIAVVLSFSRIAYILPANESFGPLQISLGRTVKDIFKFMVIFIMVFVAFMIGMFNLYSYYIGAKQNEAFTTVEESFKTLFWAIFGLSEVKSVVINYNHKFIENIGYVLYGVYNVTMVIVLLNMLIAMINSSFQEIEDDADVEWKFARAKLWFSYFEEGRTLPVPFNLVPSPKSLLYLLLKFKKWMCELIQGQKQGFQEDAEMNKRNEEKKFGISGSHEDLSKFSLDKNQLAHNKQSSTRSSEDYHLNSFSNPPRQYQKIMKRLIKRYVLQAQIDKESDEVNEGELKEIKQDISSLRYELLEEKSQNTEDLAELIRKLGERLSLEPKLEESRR
TRPC6 activator: activators of mouse TRPC6 channel; HEK293-TRPC6 membrane potential dye fluorescence; stronger effect = higher value; B-score at 10 µM; 310,000 compounds, 0.13% hits;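 active = B-score of the integrated fluorescence ratio above library mean plus 3 SD, and starting fluorescence ratio within library mean plus 5 SD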;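 also: higher score means more depolarization so channel activation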
TRPC4 block: blocks the mouse TRPC4 cation channel; Q9QUQ5; HEK293 TRPC4beta/mu-opioid, DAMGO-evoked Fluo4 calcium flux; stronger effect = lower value; B-score at 10 µM; 300,000 compounds, 0.39% hits; AID 2247;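 active = B-score over 3 SD under the library average, no early fluorescence shift, positive overall ratio signal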
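Material: HEK293 cells with stable TRPC4beta plus mu-opioid receptor expression; probe or stimulus: DAMGO in two steps, submaximal then maximal; technique: Fluo4 calcium fluorescence by kinetic imaging, 5 s 1 Hz baseline; measure: integrated fluorescence ratio relative to baseline, converted to per-well B score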
TRPC4 potent: TRPC4 (mouse) allosteric potentiation. Q9QUQ5. HEK293 TRPC4beta/mu-opioid, DAMGO EC20, Fluo-4 Ca2+ flux; stronger effect = higher value. B-score at 10 µM. 310,000 compounds, 0.42% hits;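 active = B-score of calcium response area above 5 SD of library B-scores, with initial fluorescence ratio within 5 SD of library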
TRPC4 spec 2: second selectivity test of TRPC6 inhibitors: effect on mouse TRPC4 | HEK293 TRPC4/MOR, membrane potential dye fluorescence; channel activated by saturating DAMGO dose | inhibition, % at 10 µM | 920 compounds, 42% hits | AID 2776 | shares compounds with TRPC6 inhibitor;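 active = compounds whose fluorescence signal differed from control wells by over 3 SD, either direction, in both duplicate plates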
TRPC4 spec: mouse TRPC4 off-target activity of TRPC6 inhibitors | shares compounds with TRPC6 inhibitor | HEK293 TRPC4/mu-opioid, membrane potential fluorescence | activity change, negative = inhibition, % at 10 µM | 920 compounds, 61% hits | AID 2777;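 active = rise or fall in signal beyond 3 SD of buffer-only wells in both replicate plates, either sign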;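 also: integrated kinetic ratio of fluorescence range over baseline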
HEK293 MPD ctr 2-1: parental HEK293 nonspecific activity of TRPC6 inhibitors, second screen; signal change vs control, % at 10 µM; parental HEK293 membrane potential dye fluorescence; maximal acetylcholine challenge after compound addition; shares compounds with TRPC6 inhibitor; 920 compounds, 31% hits;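 active = membrane potential signal moving either way by over 3 SD of the maximum-effect control, in both duplicate plates, meaning non-specific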
HEK293 MPD ctr-1: checks TRPC6 inhibitor effects in parental HEK293 cells; 920 compounds, 60% hits; shares compounds with TRPC6 inhibitor; membrane potential signal change, % at 10 µM; AID 2780; parental HEK293 membrane potential dye fluorescence;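 active = membrane potential signal shifting up or down by more than 3 SD of buffer-only wells, on both duplicate plates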
HEK293 MPD ctr-2: parental HEK293 nonspecific activity of TRPC6 modulators. membrane potential signal change, % at 10 µM. 2,400 compounds, 51% hits. shares compounds with TRPC6 inhibitor. membrane potential dye fluorescence;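 active = membrane potential signal moves up or down beyond 5 SD from buffer-only wells, on both duplicate plates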
HEK293 MPD ctr 2-2: parental HEK293 nonspecific activity of TRPC6 modulators, second screen. membrane potential dye fluorescence; after compound, maximal acetylcholine stimulation. shares compounds with TRPC6 inhibitor. 2,400 compounds, 14% hits. inhibition, % at 10 µM;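 active = membrane potential signal drops by more than 5 SD from the mean control signal, in both duplicate plates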
TRPC4/MOR mod: tests whether TRPC6 modulators also affect mouse TRPC4; shares compounds with TRPC6 inhibitor; HEK293 TRPC4/mu-opioid, membrane potential fluorescence; percent change from control (negative = decrease, positive = increase), % at 10 µM; 2,400 compounds, 69% hits;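 active = membrane potential signal moved up or down beyond 5 SD of buffer control wells, in both duplicate plates, actives on both sides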
TRPC4 ctr inh 2: mouse TRPC4 off-target activity of TRPC6 modulators, second screen; shares compounds with TRPC6 inhibitor; HEK293 TRPC4/mu-opioid, membrane potential dye fluorescence; stimulated with maximal-effect DAMGO; inhibition, % at 10 µM; 2,400 compounds, 55% hits; AID 488928;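 active = drop in membrane potential signal beyond 5 SD of the control wells in both duplicate plates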;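 also: TRPC4 counter screen for TRPC6 hits run under conditions tuned for TRPC6 not TRPC4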
TRPC6 inh conf: mouse TRPC6 inhibitor confirmation. shares compounds with TRPC6 inhibitor. HEK293-TRPC6, membrane potential dye, ACh-evoked depolarization. inhibition, % at 10 µM. 3,300 compounds, 43% hits;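 active = fluorescence ratio falls more than 5 SD below the full-stimulation control mean, in both duplicate runs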;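 also: integrated fluorescence ratio of peak minus minimum over baseline after agonist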
TRPC6 act confirm: mouse TRPC6 activator confirmation | HEK293-TRPC6 membrane potential dye fluorescence, FDSS | AID 488961 | shares compounds with TRPC6 inhibitor | activation, % at 10 µM | 2,800 compounds, 11% hits;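 active = ratio signal rise beyond 5 SD above unstimulated control wells' mean, seen in both duplicate runs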
Each line names hits and unclear results; the compound was inactive in the other large screens (follow-up assays come after a bar, where shown). In the library only some 2.3% were active in any assay of this set; here they are far more common.

COC(=O)/C=C1/SC(=NC(=O)c2ccccc2)NC1=O	none
Cc1c(C(=O)OCC(C)(C)CN(C)C)oc2ccccc12	none
O=C(NCc1ccco1)C(c1ccccc1)N(C(=O)Cc1cccs1)c1ccccc1F (stereo not given)	none
O=C1CSC(=S)N1N1C(=O)c2cccc([N+](=O)[O-])c2C1=O	none
O=C(CCc1ccccc1)c1c(O)cc(O)cc1O	TRPC6 inhibitor -5.6 | HEK293 MPD ctr-2 -84% | HEK293 MPD ctr 2-2 inactive | TRPC4/MOR mod -20% | TRPC4 ctr inh 2 74% | TRPC6 inh conf 50% | TRPC6 act confirm inactive
CC(=O)Nc1ccc(Cc2nc3c([nH]2)c(=O)n(C)c(=O)n3C)cc1	none
COc1cc(/C=N/n2cnnc2)ccc1OCC(=O)N1CCOCC1	TRPC6 inhibitor -7.2 | HEK293 MPD ctr-2 -334% | HEK293 MPD ctr 2-2 inactive | TRPC4/MOR mod -54% | TRPC4 ctr inh 2 44% | TRPC6 inh conf 46% | TRPC6 act confirm inactive
Cc1cccc(C(=O)N=c2c(C#N)cc3c(=O)n4cccc(C)c4nc3n2Cc2ccco2)c1	TRPC6 inhibitor -5.08 | HEK293 MPD ctr-2 123.5% | HEK293 MPD ctr 2-2 inactive | TRPC4/MOR mod -54.5% | TRPC4 ctr inh 2 36.0% | TRPC6 inh conf inactive | TRPC6 act confirm inactive
COc1cccc(NS(=O)(=O)c2ccc3[nH]cc(C(=O)NCCN4CCOCC4)c(=O)c3c2)c1	none (no result: TRPC4 block)
COc1ccc(-c2cc3nc4n(c(=O)c3s2)CCC4)cc1	none
CCC(=O)n1nc(-c2cccnc2)nc1NCc1ccc(OC)cc1	none
COc1ccc(CCC(C)NC2CCCCCCC2)cc1 (stereo not given)	TRPC6 inhibitor -5.7 | HEK293 MPD ctr-2 289% | HEK293 MPD ctr 2-2 inactive | TRPC4/MOR mod 64% | TRPC4 ctr inh 2 76% | TRPC6 inh conf 56%
Fc1ccccc1CNCCC(Cc1ccccc1)c1ccc2c(c1)OCO2 (stereo not given)	TRPC4 act 70, TRPC6 inhibitor -6.3, TRPC4 block -8 | HEK293 MPD ctr-2 119% | HEK293 MPD ctr 2-2 inactive | TRPC4/MOR mod 48% | TRPC4 ctr inh 2 69% | TRPC6 inh conf inactive
CC(=O)c1ccc(Nc2cc(C)nc3c(C)cc(C)cc23)cc1	TRPC6 inhibitor -6.86, TRPC4 block -6 | TRPC4 spec 2 inactive | TRPC4 spec -20.6% | HEK293 MPD ctr 2-1 inactive | HEK293 MPD ctr-1 -327.0% | TRPC6 inh conf inactive | TRPC6 act confirm inactive
CN1CCN(/N=C/c2nc(-c3ccc(Cl)cc3)n3ccccc23)CC1	TRPC6 inhibitor -5.3 | HEK293 MPD ctr-2 -164% | HEK293 MPD ctr 2-2 inactive | TRPC4/MOR mod -36% | TRPC4 ctr inh 2 40% | TRPC6 inh conf inactive | TRPC6 act confirm inactive
CC(NCCS(=O)(=O)c1ccc(Cl)cc1)c1cccc(Cl)c1 (stereo not given)	none
CN(C)CCCNc1c2c(nc3cc(-c4cccc(F)c4)nn13)CCC2	TRPC4 act 123, TRPC6 inhibitor -7.27 | HEK293 MPD ctr-2 inactive | HEK293 MPD ctr 2-2 126.5% | TRPC4/MOR mod -20.5% | TRPC4 ctr inh 2 51.5% | TRPC6 inh conf 78.5% | TRPC6 act confirm inactive
CCOC(=O)N1CCN(C(=O)c2ccc3nc(N4CCC(C)CC4)sc3c2)CC1	TRPC6 inhibitor -11.6, TRPC6 activator 13.4 | HEK293 MPD ctr-2 114.0% | HEK293 MPD ctr 2-2 inactive | TRPC4/MOR mod 21.0% | TRPC4 ctr inh 2 inactive | TRPC6 inh conf 113.0% | TRPC6 act confirm 160.5%
N=c1c(C(=O)NC2CCCCC2)cc2c(=O)n3ccccc3nc2n1Cc1ccccc1	TRPC6 inhibitor -8.04 | HEK293 MPD ctr-2 -141.5% | HEK293 MPD ctr 2-2 inactive | TRPC4/MOR mod -36.5% | TRPC4 ctr inh 2 50.5% | TRPC6 inh conf 46.5% | TRPC6 act confirm inactive
COCCN1C(=O)C(=O)/C(=C(/O)c2ccc(S(=O)(=O)N3CCCCC3)cc2)C1c1ccc(O)c(OC)c1 (stereo not given)	none
COc1ccc(/C=C/c2cc(C(F)(F)F)[nH]c(=O)n2)cc1OC	TRPC6 inhibitor -5.9 | HEK293 MPD ctr-2 -180% | HEK293 MPD ctr 2-2 inactive | TRPC4/MOR mod -34% | TRPC4 ctr inh 2 inactive | TRPC6 inh conf inactive | TRPC6 act confirm inactive
COc1ccc2nc(C)cc(N3CCC(C(N)=O)CC3)c2c1	TRPC6 inhibitor -9.14 | HEK293 MPD ctr-2 -356.5% | HEK293 MPD ctr 2-2 94.5% | TRPC4/MOR mod -59.5% | TRPC4 ctr inh 2 62.5% | TRPC6 inh conf 72.5% | TRPC6 act confirm inactive
COC(=O)N1[C@H](C)C=C[C@]1(Cc1ccccc1)C(=O)NCCCNc1ncc(C(F)(F)F)cc1Cl	none
COc1ccccc1C(=O)NC(=O)COC(=O)C1CC1C (stereo not given)	none
CCOc1ccccc1OCCCCCc1c(C)n[nH]c1C	none
CCOC(=O)c1sc(=S)n(-c2ccc(OC)cc2)c1C	TRPC6 inhibitor -6.3 | HEK293 MPD ctr-2 inactive | HEK293 MPD ctr 2-2 inactive | TRPC4/MOR mod 10% | TRPC4 ctr inh 2 inactive | TRPC6 inh conf 52%
COc1ccc(NC(=O)CSc2nnc(Cn3cnc4ccccc43)o2)cc1	none
O=C(NCc1cccc(C(F)(F)F)c1)C1CCCN(c2cnccn2)C1 (stereo not given)	none
CNC(=O)NC(=O)COC(=O)/C=C/c1cccc(Br)c1	TRPC6 inhibitor -8.5 | TRPC4 spec 2 inactive | TRPC4 spec inactive | HEK293 MPD ctr 2-1 inactive | HEK293 MPD ctr-1 inactive | TRPC6 inh conf inactive | TRPC6 act confirm inactive
